# Laboratory results from ChEMBL document CHEMBL4308850, “Design of a True Bivalent Ligand with Picomolar Binding Affinity for a G Protein-Coupled Receptor Homodimer” (J Med Chem, 2018).
# Active and inactive are the calls of the source. No cut-off for these calls is given here.
# Experiments:
# D(2) dopamine receptor [1] = molecular target: T1, D(2) dopamine receptor (Homo sapiens, UniProt P14416); test: Displacement of [3H]-YM-09151-2 from dopamine D2 receptor (unknown origin) in sheep brain striatum membranes after 2 hrs by scintillation counting; assay type: cell membranes; details: Ovis aries (sheep)
# T1 sequence (P14416 whole entry): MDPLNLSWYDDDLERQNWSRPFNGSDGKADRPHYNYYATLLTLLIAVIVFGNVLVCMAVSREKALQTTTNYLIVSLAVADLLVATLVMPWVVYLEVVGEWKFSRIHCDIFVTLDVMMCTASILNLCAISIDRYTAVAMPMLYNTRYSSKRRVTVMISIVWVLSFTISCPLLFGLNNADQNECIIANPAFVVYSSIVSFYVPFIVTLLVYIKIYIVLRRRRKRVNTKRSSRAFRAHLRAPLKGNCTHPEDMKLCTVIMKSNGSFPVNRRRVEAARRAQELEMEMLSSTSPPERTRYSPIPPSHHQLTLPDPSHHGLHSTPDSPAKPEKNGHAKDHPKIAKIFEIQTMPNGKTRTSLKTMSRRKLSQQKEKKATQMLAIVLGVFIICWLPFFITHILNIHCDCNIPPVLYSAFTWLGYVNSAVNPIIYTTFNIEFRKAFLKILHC
# Outline: (§1)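 Sheep striatal membranes (50 mM Tris-HCl pH 7.4, protease inhibitors; 0.2 mg protein/mL) incubated 2 h at room temperature in Tris-HCl with 10 mM MgCl2, 0.8 nM free [3H]YM-09151-2 and rising ligand concentrations; nonspecific binding with 30 μM dopamine. Filtration on PEI-soaked GF/C, scintillation counting; fitted to two-state dimer model. Lines 5 and 6: membranes preincubated 1 h with the named TAT-TM6 peptide first.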
# D(2) dopamine receptor [2] = molecular target: T1, D(2) dopamine receptor; test: Antagonist activity at human dopamine D2 receptor expressed in CHO cells co-expressing A2A receptor assessed as reduction in sumanirole-induced response after 90 mins by DMR analysis; assay type: cell-based
# Outline: (§2)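 CHO cells stably co-expressing human A2AR and D2R, seeded 7,000/well 24 h before assay (70–80% confluent). Washed into assay buffer (medium, 20 mM HEPES pH 7.15, 0.1% DMSO, 0.1% BSA), equilibrated 2 h at 24°C; 10 min baseline, antagonist added and read 30 min, then sumanirole (100 nM solution) added and DMR wavelength shift (pm) recorded ≥90 min; expressed as % maximal sumanirole effect.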
# D(2) dopamine receptor [3] = molecular target: T1, D(2) dopamine receptor; test: Displacement of [3H]-YM-09151-2 from dopamine D2 receptor (unknown origin) in sheep brain striatum membranes preincubated with TAT-TM6 A2AR peptide for 1 h before addition of compound and radioligand and measured after 2 hrs by scintillation counting; assay type: cell membranes; outline: as §1
# D(2) dopamine receptor [4] = molecular target: T1, D(2) dopamine receptor; test: Displacement of [3H]-YM-09151-2 from dopamine D2 receptor (unknown origin) in sheep brain striatum membranes preincubated with TAT-TM6 D2R peptide for 1 h before addition of compound and radioligand and measured after 2 hrs by scintillation counting; assay type: cell membranes; outline: as §1
# D(2) dopamine receptor [5] = molecular target: T1, D(2) dopamine receptor; test: Binding affinity to human dopamine D2 receptor transfected in HEK293 cells co-expressing nYFP (1 to 155 residues) and cYFP (156 to 238 residues) at 100 nM after 10 mins by fluorescence complementation assay; assay type: cell-based
# Outline: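 HEK-293T cells transiently co-transfected (lipofectamine) with D2R-nYFP and D2R-cYFP; after 48 h, cells in HBSS with 0.1% glucose (20 μg protein, 50,000 cells/well) treated with 100 nM ligand or HBSS for 10 min. Fluorescence read at 530 nm emission, 400 nm excitation; background from cells lacking fusion proteins subtracted.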
# D(2) dopamine receptor [6] = molecular target: T1, D(2) dopamine receptor; test: Antagonist activity at human dopamine D2 receptor expressed in CHO cells co-expressing A2A receptor assessed as reduction in sumanirole-induced response at 0.5 uM after 90 mins by DMR analysis; assay type: cell-based; outline: as §2
# D(2) dopamine receptor [7] = molecular target: T1, D(2) dopamine receptor; details: CHO, 1 uM
SMILES,K (D(2) dopamine receptor [1]) [nM],IC50 (D(2) dopamine receptor [2]) [nM],K (D(2) dopamine receptor [3]) [nM],K (D(2) dopamine receptor [4]) [nM],Activity (D(2) dopamine receptor [5]),inhibition (D(2) dopamine receptor [6]),inhibition (D(2) dopamine receptor [7])
COC(=O)CN(CC(=O)NCCOCCOCCNC(C)=O)CC(=O)NCCOCCOCCNC(=O)CCC(=O)Nc1ccc(CCN2CN(c3ccccc3)C3(CCN(CCCC(=O)c4ccc(F)cc4)CC3)C2=O)cc1,0.77,280,0.8,0.8,inactive,–,–
O=C(O)CCC(=O)Nc1ccc(CCN2CN(c3ccccc3)C3(CCN(CCCC(=O)c4ccc(F)cc4)CC3)C2=O)cc1,0.7,–,–,–,–,–,–
COC(=O)CN(CC(=O)NCCCOCCOCCOCCCNC(=O)CCC(=O)Nc1ccc(CCN2CN(c3ccccc3)C3(CCN(CCCC(=O)c4ccc(F)cc4)CC3)C2=O)cc1)CC(=O)NCCCOCCOCCOCCCNC(=O)CCC(=O)Nc1ccc(CCN2CN(c3ccccc3)C3(CCN(CCCC(=O)c4ccc(F)cc4)CC3)C2=O)cc1,0.07,–,–,–,–,Active,–
COC(=O)CN(CC(=O)NCCOCCOCCNC(=O)CCC(=O)Nc1ccc(CCN2CN(c3ccccc3)C3(CCN(CCCC(=O)c4ccc(F)cc4)CC3)C2=O)cc1)CC(=O)NCCOCCOCCNC(=O)CCC(=O)Nc1ccc(CCN2CN(c3ccccc3)C3(CCN(CCCC(=O)c4ccc(F)cc4)CC3)C2=O)cc1,0.021,15,0.05,1.1,inactive,Active,–
O=C(CCCN1CCC2(CC1)C(=O)NCN2c1ccccc1)c1ccc(F)cc1,–,–,–,–,–,–,Active
COC(=O)CN(CC(=O)NCCCOCCOCCOCCCNC(C)=O)CC(=O)NCCCOCCOCCOCCCNC(=O)CCC(=O)Nc1ccc(CCN2CN(c3ccccc3)C3(CCN(CCCC(=O)c4ccc(F)cc4)CC3)C2=O)cc1,1.5,–,–,–,–,–,–
